Screening data: PubChem BioAssay, Broad Institute
ARNT-TACC3 inh – disrupts binding between human ARNT and TACC3. Q9Y6A5. AlphaScreen His-ARNT PAS-B/GST-TACC3 binding, luminescence; TACC3 fragment carries E629A point mutation. inhibition, % at 9.99 µM. 390,000 compounds, 0.66% hits;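 active means mean inhibition of replicates at least 50% and at least half of replicates each reaching 50%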;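 further: 0% = complete ARNT plus TACC3 wells and 100% = ARNT alone without TACC3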
DYRK1A inh – inhibitors of rat Dyrk1A kinase. Q63470. ADP-Glo luminescence, NFATc1 peptide. inhibition, % at 12.5 µM. 310,000 compounds, 0.43% hits; in the data active means inhibition above about 50%;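 further: plate controls were vehicle with enzyme for no effect and no enzyme for full effect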
CAL PDZ FP-1 – blocks peptide binding to human CAL PDZ domain | Q9HD26 | purified CAL PDZ, TMR-peptide fluorescence polarization, 1 h | inhibition, % at 20 µM | 330,000 compounds, 0.02% hits | AID 504414;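 active means highest replicate inhibition of at least 40%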;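 further: plate controls were DMSO neutral control wells for no effect and unlabeled competitor peptide control wells for full effect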
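Material: tagged CAL PDZ protein CerCALP, purified; buffer or medium: sodium phosphate/NaCl buffer pH 7.4 with TCEP, IgG, Thesit; also added: fluorescent TMR peptide probe; schedule: 1 h incubation at room temperature before polarization reading; technique: fluorescence polarization from S- and P-plane intensities, G-factor corrected; control set: unlabelled peptide and DMSO controls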
CAL PDZ FP-2 – blocks peptide binding to the human CAL PDZ domain; 300,000 compounds, 0.92% hits; AID 602252; purified CAL PDZ, TMR-peptide fluorescence polarization, 1 h; inhibition, % at 24.9 µM; Q9HD26;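 active means mean inhibition of at least 30% with at least half of replicates also reaching 30%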;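 further: 0% = DMSO neutral control and 100% = excess unlabeled competitor peptide PRC23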
ADP-Glo artifact – interferes with ADP-Glo luciferase readout without Dyrk1A; shares compounds with DYRK1A inh; ADP-Glo luciferase artifact assay, no Dyrk1A, luminescence; AC50, µM (highest dose often 12 µM), for the others: at the highest dose activity change, negative = inhibition; 1,300 tested, under 10 active; AID 588348;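 active means fitted half-maximal dose AC50 no more than ten times the top valid tested dose, with luminescence dropping as dose rises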
Active calls of the source: *; . = no result shown. An excerpt weighted towards active compounds, which were near 1.4% of everything screened.

SMILES	ARNT-TACC3 inh	DYRK1A inh	CAL PDZ FP-1	CAL PDZ FP-2	ADP-Glo artifact
c1ccc2sc(NN=C3CCCCCC3)nc2c1	0.2	62.2*	-2.3	-1.5	9.0%
N#C/C(=C/c1ccc(O)c(O)c1)c1nc2ccccc2[nH]1	18.8	67.1*	2.9	114.5*	9.2%
C[C@@H]1CCCCO[C@@H](CN(C)S(C)(=O)=O)[C@H](C)CN([C@H](C)CO)C(=O)c2cc(NC(=O)c3ccccc3)ccc2O1	-1.6	.	.	.	.
CC(C)S(=O)(=O)C1=NSC2=NC(=O)/C(=C\c3ccc(-c4cccc(C(=O)O)c4)o3)C(=N)N21	-1.8	65.3*	-7.6	.	11.4%
C[C@@H]1CN([C@@H](C)CO)C(=O)c2cc(/C=C/c3ccccc3)cnc2O[C@H]1CN(C)C(=O)Nc1ccccc1F	1.0	.	.	.	.
CN(C)C(=O)c1ccc(-c2ccc([C@@H]3[C@@H](C#N)N(C(=O)Nc4ccccc4F)[C@H]3CO)cc2)cc1	-8.0	.	.	.	.
CC(C)c1cn(CC[C@H]2CC[C@H](NS(=O)(=O)c3ccccc3)[C@@H](CO)O2)nn1	-12.0	.	.	.	.
C[C@@H]1CN([C@@H](C)CO)C(=O)Cc2cc(NC(=O)Nc3ccc(C(F)(F)F)cc3)ccc2O[C@H]1CN(C)C(=O)Nc1cccc2ccccc12	-3.5	.	.	.	.
Cc1noc(C)c1S(=O)(=O)Nc1ccc2c(c1)C(=O)N([C@@H](C)CO)C[C@H](C)[C@H](CN(C)C(=O)C1CCCCC1)OCCCC[C@H](C)O2	8.4	.	.	.	.
COc1ccc(NC(=O)CSc2cccc3cccnc23)c(OC)c1	4.1	-0.6	-1.6	-3.0	.
COc1ccc(/C=C2\SC(N3CCc4ccccc4C3)=NC2=O)cc1	.	70.4*	-4.9	-5.1	6.3%
Cc1ccc2c(c1)N(CC(=O)NC1CCCCC1)C(=O)c1cccnc1O2	-18.3	57.6*	0.0	.	6.2%
Cc1cccc(CNc2ncnc3ccc(-c4ccoc4)cc23)c1	-1.1	65.7*	-2.6	-4.7	14.1%
Clc1ccc2[nH]c3c(c2c1)CCc1cn[nH]c1-3	-1.9	51.3*	-0.8	-2.7	6.8%
COc1ccc(/C=C2\SC(N)=NC2=O)cc1	-7.8	82.9*	-19.8	-3.0	8.8%
Cc1noc(C)c1NC(=O)N(C)C[C@H]1Oc2ccc(NC(=O)C3CCCCC3)cc2CC(=O)N([C@H](C)CO)C[C@@H]1C	2.9	.	.	.	.
O=C(NCC1CC1)[C@@H]1[C@@H](CO)[C@@H]2Cn3c(ccc(-c4cccnc4)c3=O)[C@H]1N2C(=O)C1CCC1	-21.8	.	.	.	.
N#C/C(=N\Nc1cccc([N+](=O)[O-])c1)C(=O)c1ccc(Br)cc1	-8.2	78.4*	-4.3	-2.9	7.5%
CC(=O)NC12CC3CC(C1)CC(C(=O)Nc1nc4ccc(F)cc4s1)(C3)C2	-3.1	78.6*	-4.2	-6.8	7.1%
CCCN(C)C[C@H]1Oc2cc(-c3cccnc3)ccc2S(=O)(=O)N([C@@H](C)CO)C[C@H]1C	-1.7	.	.	.	.
O=C(O)/C=C/c1ccc(O)cc1	-14.2	57.0*	1.3	0.8	9.5%
C[C@@H]1CN([C@H](C)CO)S(=O)(=O)c2ccc(-c3cncnc3)cc2O[C@@H]1CN(C)C(=O)Cc1cccnc1	4.5	.	.	.	.
Cc1ccc(S(=O)(=O)/N=C2\C=C(Nc3cccc(C(=O)O)c3)C(=O)c3ccccc32)c(C)c1	21.6	75.8*	-2.3	-3.1	6.4%
Oc1ccc(-c2csc(NCc3ccco3)n2)cc1	-1.8	52.1*	-0.5	-3.4	5.8%
CC(/C=C/c1ccc(O)cc1)=N/O	1.8	88.8*	-0.2	-6.2	9.4%
SMILES	ARNT-TACC3 inh	DYRK1A inh	CAL PDZ FP-1	CAL PDZ FP-2	ADP-Glo artifact
O=C1NC(=S)SC1=Cc1ccc(F)cc1	.	83.5*	-1.0	.	11.3%
O=C(Nc1nc2ccc(Cl)cc2s1)C1CCCO1 (configuration not stated)	-6.7	76.2*	-0.9	-4.1	8.9%
CCOC(=O)CSC1=NC(=O)/C(=C/c2ccc(OC)cc2)S1	.	70.9*	-2.0	-4.1	8.0%
COc1ccc(NC(=O)Nc2ccc3c(c2)C(=O)N([C@H](C)CO)C[C@H](C)[C@H](CN(C)S(=O)(=O)c2cccs2)O3)cc1	1.9	.	.	.	.
Cc1ccc(S(=O)(=O)NC(CC(C)C)C(=O)Oc2ccc3c4c(c(=O)oc3c2)CCC4)cc1 (configuration not stated)	-1.8	7.5	-0.7	-3.4	.
C[C@H]1CN([C@@H](C)CO)C(=O)c2cc(NC(=O)Nc3ccc(C(F)(F)F)cc3)ccc2O[C@@H]1CN(C)C(=O)Nc1ccc(C(F)(F)F)cc1	-6.8	.	.	.	.
Fc1cccc(/C=N/Nc2ncnc3nc[nH]c23)c1	47.1*	73.4*	-1.4	.	0.8%
Cc1nc(NC(=O)c2ccccc2)sc1-c1csc(N)n1	33.4	59.6*	0.3	-3.3	8.2%
CCC1SC(C)C/C(=N/NC(N)=O)C1C (configuration not stated)	-2.3	11.6	1.3	-1.4	.
CCCCCCCCN1[C@@H](CC(=O)OC)c2cc(C(F)(F)F)ccc2S1(=O)=O	-33.9	50.4*	-0.5	1.6	6.2%
O=C1C=C(N2CCOCC2)c2ccccc2C1=O	.	56.4*	0.6	0.6	8.9%
CCCCn1c(N2CCC(Cc3ccccc3)CC2)nc2c1c(=O)[nH]c(=O)n2C	23.0	55.7*	-0.9	-0.4	6.7%
Cc1c(NC(=O)c2ccc(-c3ccccc3)cc2)cccc1C(=O)O	-8.2	4.6	-0.2	-4.6	.
Cc1c(C(=O)O)cccc1-n1c(C)cc(/C=N/Nc2ccc([N+](=O)[O-])cn2)c1C	17.1	58.8*	-0.3	5.0	9.1%
CCNC(=O)Nc1ccc2c(c1)C(=O)N(C)[C@@H]1CC[C@@H](CC(=O)N[C@@H](C)c3ccccc3)O[C@@H]1CO2	2.9	.	.	.	.
COc1ccc(S(=O)(=O)N[C@H]2CC[C@H](CC(=O)O)O[C@@H]2CO)cc1	-19.4	.	.	.	.
COc1ccc(C=C2SC(=S)NC2=O)cc1	-3.6	76.3*	-1.0	0.3	5.1%
O=C(C[C@H]1CC[C@H]2[C@@H](COC[C@@H](O)CN2C(=O)c2cccnc2)O1)NC1Cc2ccccc2C1	-3.7	.	.	.	.
CN(C)CCNc1ccc(CO)c2oc3ccc(O)cc3c(=O)c12	9.9	52.4*	-0.2	-1.6	6.2%
O=[N+]([O-])c1ccc2c(c1)C(=NO)c1cc(F)ccc1-2	0.1	68.5*	-1.1	-5.6	11.5%
CC(C)c1ccc(C2OCCCO2)cc1	.	-1.3	0.0	.	.
CN1CCN(c2cc3c(c4c2[nH]c2ccccc24)C(=O)CC(C)(C)C3)CC1	.	56.4*	1.8	-4.9	10.3%
COc1ccccc1NC(=O)CSc1nnnn1-c1ccccc1OC	-3.5	-4.0	0.1	-4.5	.
C#CCOCCOCCOCCNc1nc(N2CCN(C(=O)CCCCCCCCCCNC(=O)[C@H]([C@@H](C)CC)n3cc(CCCCCN)nn3)CC2)nc(N2CCN(C(=O)CCCCCCCCCCNC(=O)[C@H](CCCCN)n3cc(CCCC(=O)O)nn3)CC2)n1	0.3	-2.8	-1.0	-3.3	.
Cc1ccc(N2CN=c3s/c(=C\c4ccccn4)c(=O)n3C2)cc1	-15.2	52.0*	-0.8	-5.6	6.3%
Cc1ccc(NC(=O)CS(=O)CC(=O)N(c2ccccc2F)C(C)C(=O)NC2CCCC2)cc1 (configuration not stated)	.	-1.1	-2.2	-5.2	.
COc1cccc2sc(NNC(=O)COc3ccccc3)nc12	-3.2	0.3	-0.6	.	.
N=C1SC(CC(=O)Nc2ccc([N+](=O)[O-])cc2)C(=O)N1c1ccccc1 (configuration not stated)	-2.2	5.7	-1.7	.	.
O=C(/C=C/c1ccccc1)Nc1cccnc1Oc1ccccc1F	1.0	51.1*	-1.6	-7.2	0.1%
